# Compounds with a hit are over-represented: about 3% of the library has one in this group of screens.
# S1P1 ag pot – S1P1 agonists and agonism potentiators, primary screen, cell-based, primary and confirmation screens, CRE-bla reporter | S1P1 CRE-bla cells, forskolin, beta-lactamase FRET, potentiator mode; S1P1 agonist co-added at EC20, 2 nM; 100% = saturating reference agonist, 0% = basal | activation, % at 9.5 µM | 56,000 tested, 0.57% active | AID 449, 2006;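 active means activation above a cutoff set at the mean activation of all tested compounds plus 3 SD, cut at about 54% in these data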;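 further: forskolin at 4 µM as EC80 and the EC20 agonist is SEW2871; 100% = SEW2871 at its EC100 plus forskolin at EC80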
# Target sequence (P21453 whole entry, looked up): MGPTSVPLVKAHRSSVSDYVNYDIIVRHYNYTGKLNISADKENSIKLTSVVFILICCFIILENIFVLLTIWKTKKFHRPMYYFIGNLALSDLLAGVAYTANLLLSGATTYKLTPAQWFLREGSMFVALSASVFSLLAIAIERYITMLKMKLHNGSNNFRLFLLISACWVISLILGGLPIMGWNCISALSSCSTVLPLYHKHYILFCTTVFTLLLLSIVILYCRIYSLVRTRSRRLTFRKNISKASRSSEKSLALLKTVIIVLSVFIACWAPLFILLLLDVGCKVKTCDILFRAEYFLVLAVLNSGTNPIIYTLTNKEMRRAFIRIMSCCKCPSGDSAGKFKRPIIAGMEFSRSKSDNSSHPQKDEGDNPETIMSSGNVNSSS
# HTR1A agonist – human 5-HT1a receptor agonists, primary screen, cell-based, CHO, Ga15 NFAT-bla reporter. 5-hydroxytryptamine receptor 1A (Homo sapiens), P08908. CHO 5-HT1a Ga15 NFAT-bla reporter, FRET ratio; 0% basal, 100% maximal reference agonist. activation, % at 10 µM. 65,000 tested, 0.56% active. AID 567, 2006;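 active means activation above the screen-wide mean activation plus 3 SD, cut at about 19% in these data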;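 further: 0% = DMSO wells and 100% = 5-CT at EC100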
# HTR1E agonist – 5-HT1E receptor agonists, primary screen, cell-based, HTS; 5-hydroxytryptamine receptor 1E (Homo sapiens), P28566; CHO 5-HT1E Ga15 NFAT-bla reporter, FRET; 0% DMSO wells, 100% control agonist wells; activation, % at 6 µM; 65,000 tested, 0.69% active;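 active means activation above a set limit, the screen-wide mean activation plus 3 SD, cut at about 8.5% in these data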;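 further: 100% = positive control agonist at 1 µM giving full maximal response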
# 5HT1E antag – 5-HT1E receptor antagonists, primary screen, cell-based, HTS. 5-hydroxytryptamine receptor 1E (Homo sapiens), P28566. CHO 5-HT1E Ga15 NFAT-bla reporter, FRET, antagonist. inhibition, % at 6 µM. 65,000 tested, 0.99% active. AID 571, 2007;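 active means inhibition above a set limit, the mean inhibition across every tested compound plus 3 SD, cut at about 29% in these data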;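 further: signal is the 460 over 535 nm emission ratio of beta-lactamase substrate; 0% = agonist plus DMSO wells and 100% = wells without agonist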
# 5-HT1A blocker – human 5-HT1a receptor antagonists, primary screen, cell-based, CHO, Ga15 NFAT-bla reporter. inhibition, % at 10 µM. 5-hydroxytryptamine receptor 1A (Homo sapiens), P08908. CHO 5-HT1a Ga15 NFAT-bla reporter, antagonist mode. 62,000 tested, 0.68% active;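 active means inhibition above the mean of all tested compounds plus 3 SD, cut at about 43% in these data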;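 further: receptor stimulated by 5-CT agonist at 100 nM near EC80; beta-lactamase reporter measured by ratiometric fluorescence of a cleavable substrate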
# S1P3 ag – human S1P3 receptor agonists, primary screen, cell-based, primary and confirmation, NFAT-BLA reporter; Sphingosine 1-phosphate receptor 3 (Homo sapiens), Q99500; S1P3 NFAT-BLA reporter cells, agonism, FRET ratio; relative to 1 µM S1P, basal subtracted; activation, % at 4.5 µM; 60,000 tested, 0.1% active;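 active means activation above the screen-wide mean plus 3 SD, cut at about 4.5% in these data, passing the limit was not always enough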
#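 Assay system: stable CHO line with human S1P3, Gα16, NFAT-BLA reporter; Detection: FRET β-lactamase substrate fluorescence, excitation 405 nm, 460/535 nm emission ratio, background-subtracted; Read-out: percent activation versus median 1 µM S1P response, basal-subtracted, per plate; Incubation: cells plated overnight, compound 4 h 37 °C, substrate 2 h RT.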
# The depositor's hits bear a star; x = not tested or not shown.
SMILES,S1P1 ag pot,HTR1A agonist,HTR1E agonist,5HT1E antag,5-HT1A blocker,S1P3 ag
CCN(Cc1ccccc1)C(c1ccccn1)c1nnnn1C(C)(C)CC (centres undefined),-4.1,-0.7,-1.0,0.6,45.3*,-0.6
CCSc1nc2cc(C(=O)OC)ccc2c(=O)n1CC,x,-1.5,0.1,-8.1,2.2,-0.3
Cc1nc(SCC(=O)NCc2ccco2)c2c(C)c(C)sc2n1,-6.6,-0.6,0.3,5.7,-5.5,0.6
O=C(NC12CC3CC(CC(C3)C1)C2)c1ccc(S(=O)(=O)N2CCOCC2)cc1,x,-0.4,0.8,-9.6,0.9,x
CC1CCc2nn(CC(=O)NC3CCCC3)cc2C1 (centres undefined),-6.6,40.0*,0.1,-8.2,-12.6,0.3
CCN(CC)CCOC(=O)c1cccc(Br)c1,17.8,0.1,11.1*,0.8,13.5,-0.8
CCOC(=O)c1c(NC(=O)CSc2nnc(-c3cccnc3)o2)sc(C(C)=O)c1C,4.6,-0.9,-0.5,30.4*,0.4,-1.5
CC(=O)NCCN=Cc1sc2ccccc2c1O,x,49.0*,-0.3,-3.5,-1.0,x
COC(=O)/C=C/S(=O)(=O)c1ccc(NC(C)=O)cc1,41.9,-5.7,-0.4,66.7*,81.6*,-1.4
N#Cc1nc(-c2ccc(OCc3ccccc3)cc2)oc1NCc1ccco1,-15.9,0.8,-0.1,-14.2,-22.6,0.0
Cc1nc(N2CCN(c3ccccc3)CC2)c2c3c(sc2n1)CCC3,-24.1,1.1,2.1,-15.7,9.1,0.0
COc1cc(OC)cc(C(=O)N2c3ccc(F)cc3CCC2C)c1 (centres undefined),1.9,0.9,25.9*,-6.4,2.3,0.7
CCCn1c(=N)n(CC(O)COc2cccc(C)c2)c2ccccc21 (centres undefined),-21.3,-2.0,-0.3,-9.3,37.2,-0.9
CCCN1CCN(CCCNC(=O)Cn2cc3c(n2)CCCC3)CC1,-32.6,-2.0,-0.6,-4.0,9.7,0.3
Cc1ccc(NC(=O)CC2Nc3ccccc3NC2=O)cc1Cl (centres undefined),-82.1,33.9*,13.7*,10.5,-14.8,5.9*
CC(C)C[C@H](N)c1nnc(S(=O)(=O)Cc2cccc(F)c2)o1,2.0,-0.7,-0.5,19.9,58.5*,-1.5
CCCc1cc(C(=O)N2CCN(C(c3ccccc3)c3ccccc3)CC2)no1,66.3,-0.4,-0.5,5.1,6.6,-1.0
C=CCn1c(SCC(=O)Nc2sccc2C(N)=O)nc2sc(C)c(C)c2c1=O,-35.4,6.1,0.7,33.2*,-0.8,1.7
NC(=O)c1cccc(S(=O)(=O)N2CC(c3ccccc3)CC2=O)c1 (centres undefined),-14.4,-0.1,1.0,-5.0,-0.8,0.2
CC(=O)Oc1cc2oc(=O)c3c(c2cc1Cl)CCC3,-15.7,2.0,1.0,0.5,-25.1,1.2
COc1ccc(CNc2oc(COc3ccccc3)nc2C#N)cc1,x,-1.2,-0.4,15.2,28.7,x
O=C1C2CC=CCC2C(=O)N1c1n[nH]c(Cc2ccccc2)n1 (centres undefined),-6.4,-1.2,0.1,-1.1,-3.0,-0.8
COc1ccccc1N1CCN(C(c2ccc(C)cc2)c2nnnn2C(C)C)CC1 (centres undefined),-31.0,-2.9,-0.1,-1.1,31.4,-0.6
Cc1nc(N2CCN(C)CC2)c2c(C)c(C(=O)Nc3ccc(F)cc3)sc2n1,x,0.5,20.3*,-8.5,-7.9,x
COc1ccc(-n2nc3ccc(NS(C)(=O)=O)cc3n2)cc1Cl,102.9*,-1.7,0.4,11.0,10.0,-0.7
SMILES,S1P1 ag pot,HTR1A agonist,HTR1E agonist,5HT1E antag,5-HT1A blocker,S1P3 ag
CCC(=O)N1CCN(c2nc(C)nc3sc(C)c(C)c23)CC1,-2.0,-0.7,0.1,3.9,4.4,-1.1
Clc1ccc(CSc2nnc(-c3ccncc3)o2)cc1,96.7*,0.7,0.4,4.6,5.0,3.3
Cc1cccc2cc3c(nc12)SC(=NCC1CCCO1)N(Cc1ccco1)C3 (centres undefined),-3.6,-3.4,0.9,31.6*,57.2*,-0.5
Cc1cc(C)nc(NCC(O)COc2ccccc2C)n1 (centres undefined),4.1,-1.0,0.2,-4.8,10.2,-0.6
CCCN(C#N)c1nc(NCC)nc(NC(C)C)n1,-25.6,-0.6,0.8,28.6*,8.3,-0.2
Cn1c2c(c(=O)n(C)c1=O)CN(CC1CCCO1)CN2 (centres undefined),2.5,-2.4,-0.2,-1.6,2.9,-0.8
COc1ccc2[nH]c(O)c(NC(C)=O)c2c1,4.8,-0.9,12.7*,4.6,-2.9,-1.4
COc1cccc(OCCn2c(C)c(/C=N/n3cnnc3)c3ccccc32)c1,-14.1,-1.4,-0.1,42.8*,3.6,0.0
COc1ccccc1N1CCN(c2nc(C)nc3c2oc2ccccc23)CC1,-14.2,-1.8,1.6,58.4*,66.7*,-0.9
COc1cccc(C2=CC(c3cccc(OC)c3OC)n3nnnc3N2)c1 (centres undefined),-11.7,-1.6,0.1,9.9,24.1,-0.7
COc1cccc(C2CC(=O)Nc3cc4c(cc32)OCCO4)c1OC(C)C (centres undefined),-22.9,-1.0,0.6,5.7,12.5,-1.4
Cn1c(SCC(=O)Nc2ccc(N3CCOCC3)c(Cl)c2)nnc1-c1ccccc1,89.2*,-1.0,-0.7,-11.8,-2.4,-1.2
COc1ccc(NS(=O)(=O)c2coc(C(N)=O)c2)cc1Cl,-2.0,-3.4,1.5,-7.4,-3.0,-0.9
CCCCC(c1nnnn1C1CCCC1)N1CCN(C2CCCCC2)CC1 (centres undefined),-4.8,-0.8,-0.2,4.9,50.2*,-0.2
O=C(CN1CCN(Cc2ccccc2)CC1)c1c[nH]c2ccccc12,22.5,-2.8,-0.8,5.5,4.7,-0.7
CC(C)CNS(=O)(=O)c1ccc(S(=O)(=O)N2CCN(CCC#N)CC2)cc1,-12.9,-0.4,0.6,6.2,-16.6,-0.8
O=C(O)c1ccc(OCC(O)Cn2cnc3ccccc32)cc1 (centres undefined),-3.4,0.3,9.3*,-10.6,2.8,-0.4
COc1cc(C2C(C#N)=C(N)Oc3cc(N)ccc32)cc(OC)c1OC (centres undefined),-13.9,0.8,-0.4,56.9*,x,-3.6
COc1c(C)cc(Br)cc1C(=O)Nc1cccc(-c2nc3ncccc3o2)c1,-17.8,66.2*,0.3,14.5,11.7,-0.3
Nc1c(C(=O)NCCN2CCOCC2)c2nc3ccccc3nc2n1CCc1ccccc1,-97.2,24.2*,5.7,-12.5,-40.8,7.9*
CCOC(=O)c1[nH]c(C)c(C(=O)OCCN2C(=O)c3ccccc3C2=O)c1C,5.7,1.7,-1.7,37.4*,9.7,-0.9
CC(C)Cn1c(SCC(=O)NC(=O)NC2CCCC2)nc2ccccc21,3.9,-0.2,0.2,0.3,3.2,-0.5
CCCS(=O)(=O)c1nnnn1-c1cccc(OC)c1,116.2*,-10.6,-1.2,106.4*,108.6*,-1.7

# From PubChem BioAssay
